T cruzi repl – inhibitors of intracellular T. cruzi growth, primary screen, luminescence, NIH3T3 host cells. T. cruzi beta-gal in NIH3T3, 90 h. inhibition, % (test concentration not listed). actives 1.4% (n = 300,000). AID 1885, 2009;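 active means mean inhibition across valid replicates above about 55%, limit read from the data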;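 further: signal also drops with host cell toxicity which is not excluded here; 0% = plate median of DMSO wells and 100% = zero luminescence signal; higher percent means less beta-gal luminescence so fewer parasites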
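System – NIH/3T3 host cells with β-galactosidase reporter T. cruzi · Doses – single 50 nL compound addition per well in DMSO · Reagent – 5000 T. cruzi trypomastigotes/well · Medium – Low-serum DMEM with 2% FBS · Timing – ≥90 h infection period, 3 h prior cell attachment · Evaluation – parasite load inhibition, % · Technique – GalScreen luminescence, 60 min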
MEKK3 PB1 HTS – modulators of MEKK3-MEK5 PB1 binding, primary screen, biochemical, wildtype MEKK3, multiplex bead flow cytometry, Alexa488-MEK5; bead-based flow cytometry, Alexa488-MEK5 binding to MEKK3; actives lie on both sides; 0 = blocked by unlabeled MEK5, 100 = vehicle; actives 1.4% (n = 290,000); binding response (% of control), % at 10 µM; Mitogen-activated protein kinase kinase kinase 3 (Homo sapiens), Q99759; AID 1529, 2009;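 active means binding response more than 3 SD above or below the average of its plate-row segment, actives on both sides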;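 further: Alexa488 bead fluorescence after subtracting the streptavidin-only scavenger bead signal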
Target sequence (Q99759 whole entry, looked up): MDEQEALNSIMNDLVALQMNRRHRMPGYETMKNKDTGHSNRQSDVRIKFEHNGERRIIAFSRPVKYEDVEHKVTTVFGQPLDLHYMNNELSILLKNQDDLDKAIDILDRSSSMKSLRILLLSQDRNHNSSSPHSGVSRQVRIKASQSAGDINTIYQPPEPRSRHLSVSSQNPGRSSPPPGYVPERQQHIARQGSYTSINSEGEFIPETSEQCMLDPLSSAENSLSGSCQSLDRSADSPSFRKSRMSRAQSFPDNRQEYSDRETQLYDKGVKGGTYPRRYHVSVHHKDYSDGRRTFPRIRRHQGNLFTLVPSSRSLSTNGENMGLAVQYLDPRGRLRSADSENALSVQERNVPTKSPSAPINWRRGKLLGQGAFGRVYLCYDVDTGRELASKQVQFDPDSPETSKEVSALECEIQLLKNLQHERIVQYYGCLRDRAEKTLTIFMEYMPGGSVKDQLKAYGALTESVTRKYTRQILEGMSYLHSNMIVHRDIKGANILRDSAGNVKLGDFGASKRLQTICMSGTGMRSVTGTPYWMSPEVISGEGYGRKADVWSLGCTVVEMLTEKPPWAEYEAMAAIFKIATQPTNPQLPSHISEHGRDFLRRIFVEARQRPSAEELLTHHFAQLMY
FID counter – compounds displacing fluorescent DNA intercalator, primary screen, artefact control for HCV NS3 helicase inhibitor project, biochemical, FID fluorescence. inhibition, % at 7.9 µM. actives 0.17% (n = 290,000). DNA fluorescent intercalator displacement; in the data active means inhibition above about 37%;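 further: 0% = vehicle and 100% = reference compound; higher means more ethidium bromide displaced from hairpin DNA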
HCV NS3 hel inh – inhibitors of HCV NS3 helicase, primary screen, biochemical, Cy5 molecular beacon fluorescence. Hepatitis C virus NS3 helicase. actives 0.56% (n = 290,000). NS3 helicase DNA unwinding. inhibition, % at 10.9 µM;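 active means inhibition above the mean of all tested compounds plus 3 SD, set per campaign, cut at about 35% in these data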;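 further: 0% = DMSO wells and 100% = thioflavine S control wells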
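Assay system: hepatitis C virus NS3 helicase domain fragment enzyme. Also added: annealed dual-labelled DNA beacon duplex, ATP-started. Timing: 1 h reaction at 25 °C, ATP-initiated. Technique: Cy5 fluorescence at 0 and 60 min, beacon hairpin quenching. Evaluation: % inhibition of unwinding. Replication: one well per compound.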
MEKK2 mut-MEK5 – MEK5 binding signal on mutant MEKK2 PB1, primary screen, biochemical, multiplex bead flow cytometry, Alexa488-MEK5; actives 0.35% (n = 290,000); Alexa488-MEK5 binding to MEKK2 mutant; percent response, % at 10 µM; AID 1530, 2009; in the data active means percent response above about 24%, passing the limit was not always enough
MEKK2wt PB1 HTS – modulators of MEK5 binding to wildtype MEKK2, primary screen, biochemical, multiplex bead flow cytometry, Alexa488-MEK5 | binding response (% of control), % at 10 µM | Alexa488-MEK5 binding to MEKK2 WT; actives lie on both sides | actives 1.1% (n = 290,000); in the data active means binding response below about 67% or above about 130%
MEKK2wt confirm – modulators of MEK5 binding to wildtype MEKK2, confirmation, biochemical, single concentration, multiplex bead flow cytometry. shares compounds with MEKK3 PB1 HTS. actives 2.4% (n = 5,900). AID 1892, 2009. binding response (% of control), % at 10 µM. Alexa488-MEK5 binding to MEKK2 WT; actives lie on both sides; in the data active means binding response below about 16% or above about 210%; inactive means in between
MEKK2mut confirm – mutant MEKK2 PB1-MEK5 binding signal retest – biochemical, single concentration, multiplex bead flow cytometry, confirmation | shares compounds with MEKK3 PB1 HTS | Alexa488-MEK5 binding to MEKK2 mutant | percent response, % at 10 µM | actives 2% (n = 5,900) | AID 1893, 2009; in the data active means percent response mostly above about 71%, no sharp cut-off; inactive means mostly below about 38%;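 further: higher means compound restores mutant binding toward wildtype level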
MEKK3 confirm – MEKK3 wild-type PB1 binding to MEK5, inhibitors, confirmation, biochemical, bead multiplex flow cytometry, single concentration, wildtype | Alexa488-MEK5 binding to MEKK3; active compounds read low | shares compounds with MEKK3 PB1 HTS | actives 1.8% (n = 5,900) | binding response (% of control), % at 10 µM;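 active means binding response below 72% of control, or above a set upper limit, though filed actives all read lower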;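 further: 100% = DMSO only wells and 0% = binding blocked by excess unlabeled MEK5; lower values mean stronger disruption of MEK5 binding to MEKK3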
The depositor's hits bear a star; ? = inconclusive; · = not tested or not shown; [ ] = remark or other dose. Sampled rows, rich in hits. Any-hit rate of the full collection: about 4.1%.

SMILES	T cruzi repl	MEKK3 PB1 HTS	FID counter	HCV NS3 hel inh	MEKK2 mut-MEK5	MEKK2wt PB1 HTS	MEKK2wt confirm	MEKK2mut confirm	MEKK3 confirm
Nc1ccc2nc(Cc3ccccc3)[nH]c2c1	-1.3	41.0*[inhibitor]	9.9	-2.3	-12.0	47.0*[inhibitor]	105.0	8.0	104.0
CCO[C@H]1OC(C(=O)N2CCN(Cc3ccccc3)CC2)=C[C@@H](C2CCCCC2)[C@@H]1CCCO	28.4	104.0	-34.0	-20.1	-2.0	99.0	·	·	·
O=C(N/N=C\c1cccc(Cl)c1)c1ccc(Cn2cc(Br)c([N+](=O)[O-])n2)o1	54.0	99.0	0.3	-8.2	-1.0	104.0	·	·	·
C/C(=N\NC(=O)c1ccc(-c2ccccc2)cc1)C1C(=O)c2ccccc2C1=O	?	47.0*[inhibitor]	-3.6	9.8	-16.0	47.0*[inhibitor]	97.0	0.0	103.0
N#C/C(=N\Nc1ccccc1)C(=N)N1CCOCC1	-5.9	130.0*	1.1	0.1	0.0	105.0	97.0	-2.0	95.0
CCN(CC)CCCNC(=O)c1cn(CCOC)c(=O)c2c1c1ccccc1n2C	-13.4	34.0*[inhibitor]	7.0	0.6	-16.0	52.0	105.0	1.0	105.0
Cc1ccc(CN(C(=O)c2ccc([N+](=O)[O-])cc2)C2CCS(=O)(=O)C2)o1 (stereo unspecified)	-3.5	102.0	-4.0	9.4	3.0	103.0	·	·	·
CC(C)N1C(=O)C(Cc2nc3ccccc3c(=O)n2-c2ccccc2)c2ccccc21 (stereo unspecified)	47.2	105.0	-37.9	-3.8	-1.0	101.0	·	·	·
CN(C)c1c2ccccc2nc2c(F)c(F)c(F)c(F)c12	26.9	101.0	-2.2	-10.9	-3.0	94.0	·	·	·
CC(C)(C)NCc1cc(Cl)ccc1OCc1ccccc1F	11.4	75.0*[inhibitor]	13.8	-14.3	-22.0	70.0	101.0	0.0	99.0
COc1cc2c3nnc(-c4ccc(F)cc4)c-3cn(Cc3ccc(F)cc3)c2cc1OC	1.2	91.0	15.2	-84.5	36.0*	193.0*	190.0	57.0	100.0
CC(C)OP(=O)(c1ccccc1)c1ccccc1	1.9	153.0*	-0.9	1.2	0.0	109.0	115.0	8.0	105.0
O=C1NCCCC1C(=O)N1CCN(C(c2ccccc2)c2ccccc2)CC1 (stereo unspecified)	8.2	82.0*[inhibitor]	-22.9	-8.4	-9.0	98.0	103.0	7.0	108.0
CC1(C(=O)N/N=C/c2ccc([N+](=O)[O-])o2)CC1(Br)Br (stereo unspecified)	50.2	132.0*	-5.7	21.2	1.0	103.0	101.0	-4.0	104.0
COc1cccc(-n2c(CN3CCN(c4ccc(C)cc4)C(C)C3)nc3ccc([N+](=O)[O-])cc3c2=O)c1 (stereo unspecified)	39.3	93.0	-2.5	3.3	-2.0	91.0	·	·	·
C[n+]1c2n(c3ccccc31)N=C(c1ccc(-c3ccccc3)cc1)CS2	60.3*	112.0	23.1	-26.3	6.0	159.0*	120.0	-22.0	89.0
CC(=O)N1CCN(C(=O)CCc2nc3ccccc3c(=O)[nH]2)CC1	-17.7	99.0	0.7	4.0	-1.0	98.0	·	·	·
CCOCCCNC(=S)N1CCN(c2nc(-c3ccccc3)cs2)CC1	-4.3	101.0	-36.2	-19.9	6.0	106.0	·	·	·
Cc1ccc(C2CCN(C(=S)NC(C)C)C2)cc1 (stereo unspecified)	-11.3	48.0*[inhibitor]	-11.6	-6.3	-40.0	58.0	99.0	2.0	101.0
CC(C)(C)C(=O)Nc1ccc2oc(-c3cc(F)c(F)cc3Cl)nc2c1	26.0	1.0*[inhibitor]	-5.8	-8.4	-19.0	1.0*[inhibitor]	103.0	-2.0	100.0
CN(CC(=O)NCc1ccccc1F)S(=O)(=O)c1ccc(Cl)cc1	6.6	97.0	-12.0	-3.5	-6.0	97.0	·	·	·
COc1ccc(-c2ccc(NC(=O)c3ccc(Br)o3)cc2)nn1	-4.6	·	·	·	·	·	·	·	·
Cc1ccc(-n2cc(CN(C)CCc3cn[nH]c3)c(-c3cccc(C)c3)n2)cc1	29.1	100.0	19.7	-46.9	47.0	158.0*	119.0	8.0	107.0
O=C(O)/C=C/c1ccc([N+](=O)[O-])o1	31.2	130.0*	1.1	5.7	-55.0	115.0	101.0	-5.0	102.0
CC(C)[C@H](NC(N)=O)C(=O)Nc1cccc([N+](=O)[O-])c1	-10.4	143.0*	-1.6	20.4	7.0	132.0	108.0	2.0	106.0
Cc1ccc2[nH]c(=O)c(CN(Cc3cccnc3)Cc3nnnn3CCN3CCOCC3)cc2c1	4.1	2.0*[inhibitor]	-1.7	7.2	-41.0	2.0*[inhibitor]	101.0	1.0	101.0
Cc1cc(C)c[n+](CC(=O)c2ccc(C)c([N+](=O)[O-])c2)c1	-1.6	97.0	3.9	4.4	3.0	108.0	·	·	·
O=C(NN=C1CCCC1)c1cccc(Br)c1	-17.0	111.0	-5.0	0.9	15.0	111.0	·	·	·
COc1ccc(NS(=O)(=O)c2cccc(C(=O)N3CCCCCC3)c2)cc1	13.6	·	·	·	·	·	·	·	·
Nc1cc2nc[nH]c2cc1N	3.5	31.0*[inhibitor]	15.9	11.6	-23.0	41.0*[inhibitor]	76.0	-18.0	69.0*
